The values that follow come from ChEMBL document CHEMBL1143746, “Synthesis and biological evaluation of sulfonylhydrazone-substituted imidazo[1,2-a]pyridines as novel PI3 kinase p110alpha inhibitors” (Bioorg Med Chem, 2007).

For test [1], the target named is Phosphatidylinositol 4,5-bisphosphate 3-kinase catalytic subunit alpha isoform (Bos taurus, UniProt P32871). The test can be described thus: Inhibition of GST-tagged bovine p110-alpha expressed in SF9/Baculovirus system by SPA.
In another test the test system is A-375. Description: Inhibition of serum-induced proliferation of human A375 cells. The class given is functional, cell-based. Summed up: (§1)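 Cells were grown in DMEM with 10% FBS and penicillin/streptomycin and seeded at 1 × 10⁴ per well onto pre-spotted compound. After 46 h, Alamar blue was added. Fluorescence (ex 544/em 590 nm) was read 2 h later.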
In test [2] the test system is MCF7. Description: Inhibition of serum-induced proliferation of human adriamycin-resistant MCF7 cells. It counts as functional, cell-based.
Test [3] concerns MCF7. The test can be described thus: Inhibition of serum-induced proliferation of human MCF7 cells. It counts as functional, cell-based.
For the next test, the system named is A549. Description: Inhibition of serum-induced proliferation of human A549 cells. The class given is functional, cell-based. The method, boiled down: as §1
Test [4] concerns the target Phosphatidylinositol 4-phosphate 3-kinase C2 domain-containing subunit beta (Homo sapiens, UniProt O00750). The test can be described thus: Inhibition of glu-tagged PI3K C2-beta expressed in SF9/Baculovirus system by SPA.
Test [5] addresses Phosphatidylinositol 4,5-bisphosphate 3-kinase catalytic subunit gamma isoform (Homo sapiens, UniProt P48736). The test can be described thus: Inhibition of His-tagged human p110gamma expressed in SF9/Baculovirus system by SPA.
Test [6] relates to HeLa. Description: Inhibition of serum-induced proliferation of human HeLa cells. It counts as functional, cell-based. The method, boiled down:
as §1

The subject of test [7] is HeLa. The test can be described thus: Suppression of tumor growth in human HeLa cell xenografted BALB/c nude mouse at 50 mg/kg/day, ip after 2 weeks. It counts as functional. Conditions: route intraperitoneal. The method, boiled down: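 Female Balb/c-nu/nu mice, five per group, received 5 × 10⁶ HeLa cells subcutaneously in the hind quarters. Once tumors reached about 100 mm³, the compound was given i.p. at 50 mg/kg daily for 2 weeks. Tumor growth was compared with vehicle, and body weight was monitored.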

pIC50: −log10 of the molar value.

Phosphatidylinositol 4,5-bisphosphate 3-kinase catalytic subunit alpha isoform, sequence (P32871 whole entry, canonical isoform): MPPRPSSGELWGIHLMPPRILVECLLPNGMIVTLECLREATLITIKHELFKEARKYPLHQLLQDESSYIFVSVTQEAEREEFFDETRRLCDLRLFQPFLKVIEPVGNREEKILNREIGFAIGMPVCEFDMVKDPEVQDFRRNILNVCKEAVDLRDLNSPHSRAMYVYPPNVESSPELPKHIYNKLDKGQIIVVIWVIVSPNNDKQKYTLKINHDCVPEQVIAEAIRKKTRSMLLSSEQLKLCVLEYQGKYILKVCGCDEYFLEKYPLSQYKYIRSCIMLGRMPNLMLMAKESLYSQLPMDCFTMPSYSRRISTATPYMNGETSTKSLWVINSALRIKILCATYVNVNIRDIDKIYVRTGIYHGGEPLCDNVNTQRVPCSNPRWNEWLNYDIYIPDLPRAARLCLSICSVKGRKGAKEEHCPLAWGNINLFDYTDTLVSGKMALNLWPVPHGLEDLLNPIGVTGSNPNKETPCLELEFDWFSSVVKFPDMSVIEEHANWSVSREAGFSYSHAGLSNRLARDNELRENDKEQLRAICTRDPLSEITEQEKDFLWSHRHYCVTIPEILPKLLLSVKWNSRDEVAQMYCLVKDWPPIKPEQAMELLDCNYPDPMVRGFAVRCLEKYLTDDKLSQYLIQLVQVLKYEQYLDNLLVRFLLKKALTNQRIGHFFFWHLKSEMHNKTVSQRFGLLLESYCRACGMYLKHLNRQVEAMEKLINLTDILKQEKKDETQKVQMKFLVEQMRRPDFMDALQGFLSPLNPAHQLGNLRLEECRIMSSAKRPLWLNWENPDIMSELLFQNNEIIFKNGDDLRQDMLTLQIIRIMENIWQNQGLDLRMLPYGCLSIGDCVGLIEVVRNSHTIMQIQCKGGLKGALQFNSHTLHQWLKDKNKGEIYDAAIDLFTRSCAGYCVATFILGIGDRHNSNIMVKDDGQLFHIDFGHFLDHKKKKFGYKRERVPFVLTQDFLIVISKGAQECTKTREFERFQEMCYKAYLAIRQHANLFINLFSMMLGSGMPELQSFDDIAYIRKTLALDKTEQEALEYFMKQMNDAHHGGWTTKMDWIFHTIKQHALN
Phosphatidylinositol 4,5-bisphosphate 3-kinase catalytic subunit gamma isoform, sequence (P48736 whole entry, canonical isoform): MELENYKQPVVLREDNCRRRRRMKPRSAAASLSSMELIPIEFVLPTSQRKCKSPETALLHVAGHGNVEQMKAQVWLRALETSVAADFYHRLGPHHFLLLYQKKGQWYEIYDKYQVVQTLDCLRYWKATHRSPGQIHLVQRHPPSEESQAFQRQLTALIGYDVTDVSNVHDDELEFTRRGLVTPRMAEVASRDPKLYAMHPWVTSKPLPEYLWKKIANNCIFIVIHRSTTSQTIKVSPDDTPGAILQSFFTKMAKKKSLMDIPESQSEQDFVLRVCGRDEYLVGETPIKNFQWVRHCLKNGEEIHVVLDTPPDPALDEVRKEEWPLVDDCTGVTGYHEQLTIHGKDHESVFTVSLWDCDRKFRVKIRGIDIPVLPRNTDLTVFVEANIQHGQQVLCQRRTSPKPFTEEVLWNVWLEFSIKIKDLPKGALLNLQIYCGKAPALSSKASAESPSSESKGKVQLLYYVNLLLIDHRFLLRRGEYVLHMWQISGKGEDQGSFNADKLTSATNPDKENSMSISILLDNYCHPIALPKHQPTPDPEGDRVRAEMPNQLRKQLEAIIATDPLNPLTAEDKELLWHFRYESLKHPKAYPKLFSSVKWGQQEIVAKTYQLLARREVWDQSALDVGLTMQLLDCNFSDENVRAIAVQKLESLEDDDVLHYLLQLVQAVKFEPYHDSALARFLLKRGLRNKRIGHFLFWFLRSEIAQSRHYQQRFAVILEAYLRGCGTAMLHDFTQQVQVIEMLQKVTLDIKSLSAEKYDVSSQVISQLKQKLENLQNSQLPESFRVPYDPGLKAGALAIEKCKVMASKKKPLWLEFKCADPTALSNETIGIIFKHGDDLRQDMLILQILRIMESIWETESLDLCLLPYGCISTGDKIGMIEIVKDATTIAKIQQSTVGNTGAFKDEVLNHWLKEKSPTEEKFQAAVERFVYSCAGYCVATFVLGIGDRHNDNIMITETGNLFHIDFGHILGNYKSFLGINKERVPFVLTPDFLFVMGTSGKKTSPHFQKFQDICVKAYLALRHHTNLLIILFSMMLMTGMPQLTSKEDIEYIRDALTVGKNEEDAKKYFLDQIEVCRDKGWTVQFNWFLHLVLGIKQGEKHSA
Phosphatidylinositol 4-phosphate 3-kinase C2 domain-containing subunit beta, sequence (O00750 whole entry, the tested form may be a part, canonical isoform): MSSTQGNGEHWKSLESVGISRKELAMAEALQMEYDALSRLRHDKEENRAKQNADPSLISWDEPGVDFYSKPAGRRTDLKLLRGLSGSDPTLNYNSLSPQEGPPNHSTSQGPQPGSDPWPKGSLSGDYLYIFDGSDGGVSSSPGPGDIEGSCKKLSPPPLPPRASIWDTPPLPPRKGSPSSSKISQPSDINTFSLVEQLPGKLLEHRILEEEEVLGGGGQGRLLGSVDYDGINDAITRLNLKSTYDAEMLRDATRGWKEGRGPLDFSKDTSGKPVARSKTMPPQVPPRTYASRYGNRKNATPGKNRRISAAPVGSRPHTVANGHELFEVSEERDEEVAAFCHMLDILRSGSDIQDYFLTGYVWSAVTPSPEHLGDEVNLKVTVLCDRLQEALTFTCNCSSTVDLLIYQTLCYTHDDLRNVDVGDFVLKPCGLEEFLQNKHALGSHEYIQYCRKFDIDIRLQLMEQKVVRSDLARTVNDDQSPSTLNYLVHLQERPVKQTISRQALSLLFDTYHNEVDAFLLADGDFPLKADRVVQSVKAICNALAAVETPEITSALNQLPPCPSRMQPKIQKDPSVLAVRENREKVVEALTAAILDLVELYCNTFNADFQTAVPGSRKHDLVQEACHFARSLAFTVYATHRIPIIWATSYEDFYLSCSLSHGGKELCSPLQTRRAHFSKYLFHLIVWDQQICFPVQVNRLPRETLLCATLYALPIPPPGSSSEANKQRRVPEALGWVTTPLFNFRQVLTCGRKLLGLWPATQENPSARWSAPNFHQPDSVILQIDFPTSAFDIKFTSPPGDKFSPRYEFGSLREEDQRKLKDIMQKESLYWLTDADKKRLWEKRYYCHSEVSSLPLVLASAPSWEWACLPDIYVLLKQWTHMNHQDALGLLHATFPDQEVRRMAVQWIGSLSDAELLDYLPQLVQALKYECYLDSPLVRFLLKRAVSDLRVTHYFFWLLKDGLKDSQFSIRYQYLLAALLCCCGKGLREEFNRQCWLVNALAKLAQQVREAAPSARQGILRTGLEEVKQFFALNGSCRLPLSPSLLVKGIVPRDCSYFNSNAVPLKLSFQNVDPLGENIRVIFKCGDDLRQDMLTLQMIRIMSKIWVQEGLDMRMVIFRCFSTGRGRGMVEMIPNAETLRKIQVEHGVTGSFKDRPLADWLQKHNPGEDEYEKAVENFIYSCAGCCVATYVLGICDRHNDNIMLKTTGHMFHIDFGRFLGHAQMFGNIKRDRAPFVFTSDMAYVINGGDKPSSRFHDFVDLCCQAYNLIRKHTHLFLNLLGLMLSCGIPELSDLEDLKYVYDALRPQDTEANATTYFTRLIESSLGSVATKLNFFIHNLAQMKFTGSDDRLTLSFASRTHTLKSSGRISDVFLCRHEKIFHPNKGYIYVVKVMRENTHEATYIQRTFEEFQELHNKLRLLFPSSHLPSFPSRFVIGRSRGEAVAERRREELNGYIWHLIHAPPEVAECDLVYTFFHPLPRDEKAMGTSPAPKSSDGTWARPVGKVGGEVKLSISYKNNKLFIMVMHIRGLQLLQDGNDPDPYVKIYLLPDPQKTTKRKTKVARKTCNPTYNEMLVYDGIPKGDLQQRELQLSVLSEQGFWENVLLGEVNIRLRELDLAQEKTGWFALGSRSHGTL

In test [1], `C/C(=N\NS(=O)(=O)c1cc([N+](=O)[O-])ccc1C)c1c(C)nc2ccc(Br)cn12` gave a negative-log IC50 (pIC50) of 6.40.

On to `Cc1ccc([N+](=O)[O-])cc1S(=O)(=O)N(C)/N=C/c1cnc2ccc(F)cn12`, for which the negative logarithm of the IC50 (pIC50) in test [1] is 8.28; in the test on A-375 it was 6.74.

Turning to `Cc1ccc([N+](=O)[O-])cc1S(=O)(=O)n1ccc(-c2c(C)nc3ccc(Br)cn23)n1`, the negative-log IC50 (pIC50) in the test on A-375 was 6.14.

Consider `Cc1ccc([N+](=O)[O-])cc1S(=O)(=O)N(C)/N=C/c1cnc2ccc(C(N)=O)cn12`, for which the figures for the pIC50 (in test [1]; in the test on A-375) were 6.11 and 5.05, respectively.

The compound `O=c1cc(N2CCOCC2)oc2c(-c3ccccc3)cccc12` [LY-294002] had a pIC50 in the test with A-375 of 5.08.

Regarding `C/C(=N\NS(=O)(=O)c1cc([N+](=O)[O-])ccc1C)c1cnc2ccc(Br)cn12`, the values for the pIC50 (in test [1]; in the test on A-375) were 7.77 and 4.92, respectively.

The compound `Cc1nc2ccccn2c1-c1ccn(S(=O)(=O)c2ccc(F)cc2)n1` showed a pIC50 with A-375 of 4.64.

For `CCOC(=O)c1ccc2ncc(/C=N/N(C)S(=O)(=O)c3cc([N+](=O)[O-])ccc3C)n2c1`, the negative-log IC50 (pIC50) in test [1] is 6.47; in the test on A-375, 5.03.

Take `Cc1ccc2ncc(/C=N/N(C)S(=O)(=O)c3cc([N+](=O)[O-])ccc3C)n2c1`: the negative logarithm of the IC50 (pIC50) is 8.22 in test [1] and 6.92 with A-375.

`C/C(=N\N(C)S(=O)(=O)c1cc([N+](=O)[O-])ccc1C)c1cnc2ccc(Br)cn12`: the negative logarithm of the IC50 (pIC50) was 7.09 in [1] and 4.70 with A-375.

As for `Cc1ccc([N+](=O)[O-])cc1S(=O)(=O)N(C)/N=C/c1cnc2ccc(C#N)cn12`, the negative logarithm of the IC50 (pIC50) is 9.59 in test [1] and 7.48 in the test with A-375.

For `Cc1ccc([N+](=O)[O-])cc1S(=O)(=O)N(C)/N=C/c1cnc2ccc(Cl)cn12`, the negative-log IC50 (pIC50) in test [1] was 9.11; in the test on A-375, 7.25.

As to `Cc1ccc([N+](=O)[O-])cc1S(=O)(=O)N/N=C/c1cnc2ccc(Br)cn12`, the values for the pIC50 (in test [1]; in the test with A-375) were 7.68 and 5.05, respectively.

Regarding `Cc1ccc([N+](=O)[O-])cc1S(=O)(=O)N(C)/N=C/c1cnc2ccc(C(F)(F)F)cn12`, the values for the pIC50 (in test [1]; in the test with A-375) were 7.85 and 7.05, respectively.

In test [1], `C/C(=N\N(C)S(=O)(=O)c1cc([N+](=O)[O-])ccc1C)c1c(C)nc2ccc(Br)cn12` had a pIC50 of 6.77.

For the compound `Cc1ccc([N+](=O)[O-])cc1S(=O)(=O)N(C)/N=C/c1cnc2ccc(Br)cn12.Cl`, the pIC50 is 7.41 with MCF7 [2]; 7.72 with MCF7 [3]; 7.24 in the test with A-375; 7.16 with A549; 7.00 in [4]; 7.40 in [5]. The same compound had a pIC50 with HeLa [6] of 7.29. Besides, the Activity with HeLa [7] was found to be 62%.
